These results are taken from ChEMBL document CHEMBL1147705, “Imidazolylpyrimidine based CXCR2 chemokine receptor antagonists” (Bioorg Med Chem Lett, 2006).

pKi: −log10 of the molar value.

Data set [1] in a line: Oral bioavailability in rat at […], iv and po. Type of data set: ADME, organism-based. Conditions: in vivo.
Data set [2] deals with T1, C-X-C chemokine receptor type 2 (Homo sapiens, UniProt P25025).
T1 sequence (P25025 whole entry): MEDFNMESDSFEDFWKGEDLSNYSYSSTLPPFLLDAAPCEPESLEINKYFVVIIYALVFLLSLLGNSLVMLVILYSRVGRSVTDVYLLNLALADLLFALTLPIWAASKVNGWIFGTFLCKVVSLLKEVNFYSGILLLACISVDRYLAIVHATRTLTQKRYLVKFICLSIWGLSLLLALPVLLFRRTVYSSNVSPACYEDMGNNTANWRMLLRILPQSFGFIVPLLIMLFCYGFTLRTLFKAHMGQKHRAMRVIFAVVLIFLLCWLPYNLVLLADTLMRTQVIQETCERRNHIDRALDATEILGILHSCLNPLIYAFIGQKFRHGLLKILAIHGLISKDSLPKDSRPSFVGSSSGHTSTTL
Briefly: Binding affinity to human CXCR2 receptor transfected in CHO cell. It counts as cell-based.

Data set [3] can be described thus: Stability in rat liver microsome at 10 uM after 30 min. It counts as ADME. To be noted: liver microsomes, read-out: Stability. Put shortly:
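Compound at 10 µM incubated with rat liver microsomal enzyme (300 nM) for 30 min at 37 °C; percent of parent remaining after 30 min quantified by LC. Values are means of at least two experiments, standard deviation <±30%.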

Data set [4] in a line: Clearance in dog at 2 umol/kg, iv and 4 umol/kg, po. It counts as ADME, organism-based, Canis lupus familiaris. To be noted: in vivo.
Data set [5] is described as follows: AUC (infinity) in dog at 4 umol/kg, po. Type of data set: ADME, organism-based, Canis lupus familiaris. Set-up: dose 4 umol/kg, route oral, time infinity. Conditions: plasma.
The nature of data set [6]: Cmax in dog at 4 umol/kg, po. Set-up: dose 4 umol/kg, route oral. Conditions: in vivo. It counts as ADME, organism-based, Canis lupus familiaris.
A short description of data set [7]: AUC (infinity) in rat at 4 umol/kg, po. Set-up: dose 4 umol/kg, route oral, time infinity. To be noted: plasma. Type of data set: ADME, organism-based. The essentials: (§1)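 Rats (n = 3) dosed 4 µmol/kg by iv and po routes; plasma pharmacokinetic profile followed after each route to derive the parameters.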
The nature of data set [8]: Half life in dog at 2 umol/kg, iv and 4 umol/kg, po. It counts as ADME, organism-based, Canis lupus familiaris. To be noted: in vivo.
Data set [9] in a line: Cmax in rat at 4 umol/kg, po. It counts as ADME, organism-based. On the set-up: dose 4 umol/kg, route oral. To be noted: in vivo. The essentials: as §1
Data set [10] can be described thus: Oral bioavailability in dog at 2 umol/kg, iv and 4 umol/kg, po. It counts as ADME, organism-based, Canis lupus familiaris. Conditions: in vivo.
Data set [11] can be described thus: Volume of distribution in dog at 2 umol/kg, iv and 4 umol/kg, po. To be noted: in vivo, read-out: Vdss. It counts as ADME, organism-based, Canis lupus familiaris.
Data set [12] is described as follows: Clearance in rat at 4 umol/kg, iv and po. To be noted: in vivo. It counts as ADME, organism-based. The essentials:
as §1

The nature of data set [13]: Half life in rat at 4 umol/kg, iv and po. Type of data set: ADME, organism-based. Conditions: in vivo. Put shortly:
as §1

Data set [14] is described as follows: Volume of distribution in rat at 4 umol/kg, iv and po. Type of data set: ADME, organism-based. Conditions: in vivo, read-out: Vdss. The essentials:
as §1

In [1], `CCOCCCNC(=O)[C@H](CC(C)C)Nc1cc(CC)nc(-n2cnc(-c3ccc(OC(F)(F)F)cc3)c2)n1` yielded a bioavailability of 18%. The compound further gave a negative logarithm of the Ki (pKi) in data set [2] of 7.24. Further, the remaining at 0.5 h, 10 µM in data set [3] came out at 77%.

As to `CCCCc1cc(N[C@@H](CC(C)C)C(=O)NCCCOCC)nc(-n2cnc(-c3ccc(OC(F)(F)F)cc3)c2)n1`, the bioavailability in data set [1] was found to be 7%. The compound further showed a negative logarithm of the Ki (pKi) in [2] of 7.77. Moreover, the remaining at 0.5 h, 10 µM in data set [3] was 66%.

`CCCCc1cc(N[C@@H](CC(C)C)C(=O)NCCCOCC)nc(-n2cnc(-c3ccccc3)c2)n1`: the pKi in [2] is 7.00. For the same compound, the remaining at 0.5 h, 10 µM in data set [3] turned out to be 2%.

`CCCCc1cc(N[C@@H](CC(C)C)C(=O)NCCCOCC)nc(-n2cnc(-c3ccc(C(F)(F)F)cc3)c2)n1` had a negative logarithm of the Ki (pKi) in data set [2] of 7.85. In addition, the remaining at 0.5 h, 10 µM in data set [3] is 80%.

Compound `CCCCc1cc(N[C@@H](CC(C)C)C(=O)NCCCOCC)nc(-n2ccnc2C)n1` gave a pKi in [2] of less than 5.00. Also, in data set [3], the remaining at 0.5 h, 10 µM was 27%.

For the compound `CCCCc1cc(N[C@@H](CC(C)C)C(=O)NCCCOCC)nc(-n2cnc(C)c2)n1`, in [2], the negative-log Ki (pKi) was 7.05. Also, the remaining at 0.5 h, 10 µM in data set [3] came out at 25%.

For `CCCCc1cc(N[C@@H](CC(C)C)C(=O)NCCCOCC)nc(-n2cnc(-c3ccc([N+](=O)[O-])cc3)c2)n1`, in data set [2], the negative-log Ki (pKi) was 6.80. In addition, the remaining at 0.5 h, 10 µM in [3] worked out at 48%.

In the case of `CCCCc1cc(N[C@@H](CC(C)C)C(=O)NCCCOCC)nc(-n2cnc(-c3ccc(C#N)cc3)c2)n1`, the pKi in data set [2] was 7.37. The remaining at 0.5 h, 10 µM in data set [3] was 50%.

Compound `CCCCc1cc(N[C@@H](CC(C)C)C(=O)NCCCOCC)nc(-n2cnc(-c3ccc(N)cc3)c2)n1` gave a pKi in data set [2] of 6.22.

In the case of `CCCCc1cc(N[C@@H](CC(C)C)C(=O)NCCCOCC)nc(-n2cncn2)n1`, the pKi in data set [2] is less than 5.00. In [3], the remaining at 0.5 h, 10 µM amounted to 30%.

With `CCCCc1cc(N[C@@H](CC(C)C)C(=O)NCCCOCC)nc(-n2cnc(-c3ccc(Cl)cc3)c2)n1`, the negative-log Ki (pKi) in data set [2] was 7.57. Further, in data set [3], the remaining at 0.5 h, 10 µM amounted to 54%.

`CCCCc1cc(N[C@@H](CC(C)C)C(=O)NCCCOCC)nc(-n2cnc(-c3ccc(F)cc3)c2)n1` showed a pKi in [2] of 7.43. Further, the remaining at 0.5 h, 10 µM in [3] worked out at 20%.

Compound `CCCCCCCCSc1cc(N[C@@H](CC(C)C)C(=O)NCCCOCC)nc(-n2ccnc2)n1` had a pKi in data set [2] of 7.22. For the same compound, in [3], the remaining at 0.5 h, 10 µM turned out to be 26%.

Regarding `CCCCc1cc(N[C@@H](CC(C)C)C(=O)NCCCOCC)nc(-n2cnc(-c3ccc(OC)cc3)c2)n1`, the negative-log Ki (pKi) in data set [2] is 7.38. The remaining at 0.5 h, 10 µM in data set [3] turned out to be 30%.

Turning to `CCCc1cc(N[C@@H](CC(C)C)C(=O)NCCCOCC)nc(-n2cnc(-c3cccc(OC(F)(F)F)c3)c2)n1`, the bioavailability in [1] came out at 7%. Besides, the pKi in [2] is 7.46. In addition, in data set [3], the remaining at 0.5 h, 10 µM was found to be 55%.

Take `CCOCCCNC(=O)[C@H](CC(C)C)Nc1ccnc(-n2cnc(-c3ccc(OC(F)(F)F)cc3)c2)n1`: the bioavailability in [1] is 4%. The compound also had a pKi in data set [2] of 6.70. Besides, the remaining at 0.5 h, 10 µM in [3] came out at 5%.

As for `CCCCCCCCc1cc(N[C@@H](CC(C)C)C(=O)NCCCOCC)nc(-n2ccnc2)n1`, the pKi in data set [2] is 6.92. In addition, the remaining at 0.5 h, 10 µM in data set [3] worked out at 36%.

Compound `CCCCc1cc(N[C@@H](CC(C)C)C(=O)NCCCOCC)nc(-c2ccncc2)n1` gave a negative logarithm of the Ki (pKi) in data set [2] of less than 5.30. For the same compound, the remaining at 0.5 h, 10 µM in data set [3] turned out to be 52%.

The compound `CCOCCCNC(=O)[C@H](CC(C)C)Nc1cc(C(C)(C)C)nc(-n2ccnc2)n1` showed a pKi in data set [2] of 5.22. In addition, the remaining at 0.5 h, 10 µM in [3] came to 83%.

`CCCc1cc(N[C@@H](CC(C)C)C(=O)NCCCOCC)nc(-n2cnc(-c3ccccc3OC(F)(F)F)c2)n1` returned a bioavailability in data set [1] of 5%. The negative-log Ki (pKi) in [2] is 7.30. Besides, the remaining at 0.5 h, 10 µM in data set [3] turned out to be 13%.

On to `CCCCCCc1cc(N[C@@H](CC(C)C)C(=O)NCCCOCC)nc(-n2ccnc2)n1`, for which, in data set [2], the pKi is 6.54. The remaining at 0.5 h, 10 µM in [3] was found to be 50%.

With `CCOCCCNC(=O)[C@H](CC(C)C)Nc1cc(C)nc(-n2cnc(-c3ccc(OC(F)(F)F)cc3)c2)n1`, the bioavailability in data set [1] was 22%. In data set [2], the negative logarithm of the Ki (pKi) is 7.36. Further, in data set [3], the remaining at 0.5 h, 10 µM turned out to be 67%.

For `CCCc1cc(N[C@@H](CC(C)C)C(=O)NCCCOCC)nc(-n2cnc(-c3ccc(OC(F)(F)F)cc3)c2)n1`, the clearance in data set [4] was 0.723 L/h/kg; in [12] it was 0.59 L/h/kg. Also, the area under the curve AUC(0-inf) stood at 1390 nM·h in [5] and 2430 nM·h in data set [7]. For the same compound, the values for the Cmax in data set [6] and in data set [9] were 0.3 µM and 0.66 µM, respectively. The bioavailability turned out to be 33% in [1] and 25% in data set [10]. Also, the half-life in data set [8] was 1.1 h; in [13], 2.7 h. The compound also gave a pKi in [2] of 7.60. For the same compound, the Vd in data set [11] was 2.79 L/kg; in data set [14], 1.99 L/kg. Moreover, in data set [3], the remaining at 0.5 h, 10 µM came to 74%.

Take `CCCCc1cc(N[C@@H](CC(C)C)C(=O)NCCCOCC)nc(-n2cnc(-c3ccc(C)cc3)c2)n1`: in data set [2], the pKi is 7.40. In addition, in [3], the remaining at 0.5 h, 10 µM turned out to be 35%.

`CCCCc1cc(N[C@@H](CC(C)C)C(=O)NCCCOCC)nc(-n2cnc(C(C)(C)C)c2)n1` showed a pKi in data set [2] of 7.07. Moreover, the remaining at 0.5 h, 10 µM in data set [3] stood at 13%.

In data set [2], `CCCCc1cc(N[C@@H](CC(C)C)C(=O)NCCCOCC)nc(-n2ccnc2)n1` gave a pKi of 5.77. The remaining at 0.5 h, 10 µM in [3] amounted to 68%.

`CCCCc1cc(N[C@@H](CC(C)C)C(=O)NCCCOCC)nc(-n2cnc(-c3ccc(O)cc3)c2)n1` had a pKi in data set [2] of 7.49. In [3], the remaining at 0.5 h, 10 µM is 65%.

In the case of `CCCCc1cc(N[C@@H](CC(C)C)C(=O)NCCCOCC)nc(-c2cccnc2)n1`, in data set [2], the negative logarithm of the Ki (pKi) was 6.12. Also, in [3], the remaining at 0.5 h, 10 µM worked out at 36%.

As a reminder, the bioavailability is the share of a dose that reaches the circulation, judged against a reference dose that is usually intravenous. A high value points to much systemic uptake. What is called pKi is −log10 of the Ki, conventionally taken in molar units. Read a low pKi as a high Ki. The term AUC(0-inf) denotes total exposure, with the tail of the curve extrapolated. The low end stands for low exposure, the high end for high exposure. The Cmax is the highest concentration seen after dosing. As usually defined, the half-life is the time needed for the level to fall by half in the phase considered. Read a low half-life as rapid decline.
